Source: ChEMBL document CHEMBL2346506, “Cytotoxicity and modulation of cancer-related signaling by (Z)- and (E)-3,4,3',5'-tetramethoxystilbene isolated from Eugenia rigida” (J Nat Prod, 2013)
pIC50: −log10 of the molar value. Activity calls are given as the source filed them. The calls are words filed in the database; no cut-off is given here.

Assays:
[1] = Inhibition of NFkappaB signaling pathway in human HeLa cells assessed as inhibition of PMA induced luciferase treated 30 mins before induction; type: cell-based
Summary of the method: (§1)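 Reporter assay in cells transfected with pathway luciferase plasmids. Cells plated at 0.015 × 10⁶ per well in 10% FBS, switched after 24 h to DMEM with 1% FBS, then transfected. 24 h after transfection, compound (final 40, 60, 80 or 100 μM) was added, followed 30 min later by inducer (IL-6, TGF-β, wnt3a or PMA). Luciferase was read 4 or 6 h after induction (6 h for Notch, Wnt, Hedgehog). Value is the IC50 or the lowest concentration giving maximal 50–60% inhibition; two independent experiments.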

BT-549 = assay: Cytotoxicity against human BT549 cells assessed as growth inhibition measured at 100 uM after 48 hrs by Neutral Red dye assay
[2] = biological target: Forkhead box protein O1 (Homo sapiens) (UniProt Q12778); assay: Inhibition of FoxO signaling pathway in human HeLa cells assessed as inhibition of luciferase at 100 uM […]; type: cell-based
Forkhead box protein O1 (Homo sapiens), sequence (Q12778 whole entry): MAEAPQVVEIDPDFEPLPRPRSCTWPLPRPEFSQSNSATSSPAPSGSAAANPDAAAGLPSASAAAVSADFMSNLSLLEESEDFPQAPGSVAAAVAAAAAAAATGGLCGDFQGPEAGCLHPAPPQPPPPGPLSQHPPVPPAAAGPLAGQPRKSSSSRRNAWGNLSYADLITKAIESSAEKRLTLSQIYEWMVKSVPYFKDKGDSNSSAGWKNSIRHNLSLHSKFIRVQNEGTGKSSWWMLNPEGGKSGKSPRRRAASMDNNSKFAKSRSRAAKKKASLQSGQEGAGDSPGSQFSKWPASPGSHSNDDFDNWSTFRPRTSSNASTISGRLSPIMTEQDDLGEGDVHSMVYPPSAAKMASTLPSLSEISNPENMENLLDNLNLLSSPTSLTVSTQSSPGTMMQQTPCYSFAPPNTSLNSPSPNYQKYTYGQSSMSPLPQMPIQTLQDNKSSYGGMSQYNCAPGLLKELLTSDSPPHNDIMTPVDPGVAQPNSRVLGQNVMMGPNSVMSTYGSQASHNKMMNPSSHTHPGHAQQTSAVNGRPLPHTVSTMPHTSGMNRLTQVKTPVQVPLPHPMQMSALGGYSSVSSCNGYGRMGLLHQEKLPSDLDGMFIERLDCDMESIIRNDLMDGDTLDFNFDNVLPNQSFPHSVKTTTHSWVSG

Vero = assay: Cytotoxicity against african green monkey Vero cells assessed as growth inhibition measured at 100 uM after 48 hrs by […] assay; type: cell-based; settings: chlorocebus sabaeus
SK-MEL = assay: Cytotoxicity against human SK-MEL cells assessed as growth inhibition measured after 48 hrs by Neutral Red dye assay
[3] = Inhibition of Wnt signaling pathway in human HeLa cells assessed as measured as lowest concentration required 50 to 60 % inhibition of Wnt3a induced luciferase treated 30 mins before induction; type: cell-based; summary of the method: as §1
HeLa [4] = assay: Inhibition of smad3/4 signaling pathway in human HeLa cells assessed as measured as lowest concentration required 50 to 60 % inhibition of TGF-beta induced luciferase treated 30 mins before induction; type: functional; summary of the method: as §1
[5] = biological target: Myc proto-oncogene protein (Homo sapiens) (UniProt P01106); assay: Inhibition of Myc signaling pathway in human HeLa cells assessed as inhibition of PMA induced luciferase at 100 uM treated 30 mins before induction; type: cell-based; summary of the method: as §1
Myc proto-oncogene protein (Homo sapiens), sequence (P01106 whole entry): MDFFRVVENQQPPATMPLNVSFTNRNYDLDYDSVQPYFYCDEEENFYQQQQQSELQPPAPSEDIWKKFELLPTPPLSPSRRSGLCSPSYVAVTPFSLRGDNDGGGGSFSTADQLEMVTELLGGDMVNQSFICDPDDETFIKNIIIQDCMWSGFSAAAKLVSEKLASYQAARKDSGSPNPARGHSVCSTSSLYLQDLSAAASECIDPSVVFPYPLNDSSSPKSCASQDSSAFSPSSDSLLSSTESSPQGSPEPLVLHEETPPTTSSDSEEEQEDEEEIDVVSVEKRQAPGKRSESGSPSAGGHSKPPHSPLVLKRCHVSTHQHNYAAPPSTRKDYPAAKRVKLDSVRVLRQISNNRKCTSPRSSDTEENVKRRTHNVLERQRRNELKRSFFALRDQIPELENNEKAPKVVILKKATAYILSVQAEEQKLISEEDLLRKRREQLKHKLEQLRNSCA

[6] = Inhibition of Wnt signaling pathway in human HeLa cells assessed as inhibition of Wnt3a induced luciferase treated 30 mins before induction; type: cell-based; summary of the method: as §1
HeLa [7] = assay: Inhibition of Stat3 signaling pathway in human HeLa cells assessed as inhibition of IL-6 induced luciferase at 100 uM treated 30 mins before induction; type: functional; summary of the method: as §1
LLC-PK1 = assay: Cytotoxicity against pig LLC-PK1 cells assessed as growth inhibition measured at 100 uM after 48 hrs by […] assay; type: cell-based, Sus scrofa; settings: llc-pk1, 48 h
[8] = Inhibition of NFkappaB signaling pathway in human HeLa cells assessed as inhibition of PMA induced luciferase at 100 uM treated 30 mins before induction; type: cell-based; summary of the method: as §1
HL-60 [9] = assay: Cytotoxicity against human HL60 cells assessed as growth inhibition measured after 48 hrs by XTT assay; type: functional, cell-based; settings: HL-60, 48 h
HL-60 [10] = assay: Inhibition of PMA induced ROS generation in human HL60 cells assessed as inhibition of ROA mediated oxidation of DCFH; type: functional, cell-based
Summary of the method: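 HL-60 cells (0.8 × 10⁶/mL) in RPMI-1640 with 10% FBS were pretreated 30 min with compound (0.4–100 μM). PMA (100 ng/mL) was then added for 30 min, followed by DCFH-DA (5 μg/mL) for 15 min. DCF fluorescence read at Ex 485 / Em 530 nm and compared with vehicle control. Trolox served as positive control.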

HeLa [11] = assay: Inhibition of smad3/4 signaling pathway in human HeLa cells assessed as inhibition of TGF-beta induced luciferase treated 30 mins before induction; type: functional, cell-based; summary of the method: as §1
[12] = Inhibition of Ets signaling pathway in human HeLa cells assessed as inhibition of PMA induced luciferase at 100 uM treated 30 mins before induction; type: cell-based; summary of the method: as §1
[13] = biological target: T1, Nitric oxide synthase, inducible (Mus musculus) (UniProt P29477); assay: Inhibition of iNOS in LPS-induced mouse RAW264.7 cells assessed as inhibition of […] up to 33.3 uM measured after 24 hrs; type: cell-based
T1 sequence (whole entry): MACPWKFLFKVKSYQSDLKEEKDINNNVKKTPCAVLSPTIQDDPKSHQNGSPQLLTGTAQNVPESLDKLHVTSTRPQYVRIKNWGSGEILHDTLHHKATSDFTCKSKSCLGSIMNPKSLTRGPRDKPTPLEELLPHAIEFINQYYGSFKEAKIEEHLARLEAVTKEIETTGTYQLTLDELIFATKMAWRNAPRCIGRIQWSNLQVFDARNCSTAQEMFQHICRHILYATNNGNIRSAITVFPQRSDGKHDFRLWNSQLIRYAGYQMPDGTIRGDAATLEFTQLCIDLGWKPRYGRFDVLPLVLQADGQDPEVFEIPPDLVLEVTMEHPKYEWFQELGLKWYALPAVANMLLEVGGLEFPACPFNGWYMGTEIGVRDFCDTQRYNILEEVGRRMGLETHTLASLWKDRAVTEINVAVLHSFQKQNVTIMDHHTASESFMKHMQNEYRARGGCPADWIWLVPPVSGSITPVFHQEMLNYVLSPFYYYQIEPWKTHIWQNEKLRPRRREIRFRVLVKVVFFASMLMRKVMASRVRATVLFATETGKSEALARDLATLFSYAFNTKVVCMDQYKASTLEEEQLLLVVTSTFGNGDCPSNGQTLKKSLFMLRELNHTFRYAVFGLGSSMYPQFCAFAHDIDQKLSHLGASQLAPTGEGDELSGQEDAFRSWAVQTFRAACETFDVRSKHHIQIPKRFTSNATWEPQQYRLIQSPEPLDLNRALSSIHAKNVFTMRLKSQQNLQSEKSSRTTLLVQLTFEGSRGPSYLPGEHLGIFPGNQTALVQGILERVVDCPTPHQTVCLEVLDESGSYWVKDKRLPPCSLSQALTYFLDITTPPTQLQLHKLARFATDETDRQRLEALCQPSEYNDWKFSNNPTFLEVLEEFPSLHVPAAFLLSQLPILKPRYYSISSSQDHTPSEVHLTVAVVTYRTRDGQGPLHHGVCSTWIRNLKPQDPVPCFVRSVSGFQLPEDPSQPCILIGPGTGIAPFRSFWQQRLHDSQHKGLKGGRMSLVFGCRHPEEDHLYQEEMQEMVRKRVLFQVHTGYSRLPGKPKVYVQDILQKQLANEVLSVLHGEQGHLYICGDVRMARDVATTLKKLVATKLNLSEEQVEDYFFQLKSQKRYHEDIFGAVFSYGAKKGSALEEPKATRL
Summary of the method: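 RAW 264.7 macrophages seeded at 50 000 per well and grown 24 h. Compound added 30 min before LPS (5 μg/mL), then cells incubated a further 24 h. Nitrite in the supernatant measured with Griess reagent relative to vehicle control. Parthenolide served as positive control; cytotoxicity checked in parallel.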

HeLa [14] = assay: Cytotoxicity against human HeLa cells assessed as growth inhibition measured after 48 hrs by Neutral Red dye assay
SK-OV-3 = assay: Cytotoxicity against human SKOV3 cells assessed as growth inhibition measured at 100 uM after 48 hrs by […] assay; type: functional, cell-based
[15] = Inhibition of E2F signaling pathway in human HeLa cells assessed as inhibition of PMA induced luciferase at 100 uM treated 30 mins before induction; type: cell-based; summary of the method: as §1
[16] = Inhibition of AP1 signaling pathway in human HeLa cells assessed as inhibition of PMA induced luciferase treated 30 mins before induction; type: cell-based; summary of the method: as §1
KB = assay: Cytotoxicity against human KB cells assessed as growth inhibition measured at 100 uM after 48 hrs by Neutral Red dye assay
[17] = Inhibition of AP1 signaling pathway in human HeLa cells assessed as measured as lowest concentration required 50 to 60 % inhibition of PMA induced luciferase treated 30 mins before induction; type: cell-based; summary of the method: as §1
[18] = Inhibition of Hedgehog signaling pathway in human HeLa cells assessed as inhibition of PMA induced luciferase at 100 uM treated 30 mins before induction; type: cell-based; summary of the method: as §1
[19] = Inhibition of Notch signaling pathway in human HeLa cells assessed as inhibition of PMA induced luciferase at 100 uM treated 30 mins before induction; type: cell-based; summary of the method: as §1

## COc1cc(/C=C/c2ccc(OC)c(OC)c2)cc(OC)c1 [(E)-3,4,3',5'-TETRAMETHOXYSTILBENE]
[1]
  pIC50: 4.05
BT-549
  growth inhibition (GI): inactive
[2]
  inhibition: < 40%
Vero
  growth inhibition (GI): Not Active
SK-MEL
  pIC50: 4.22
[3]
  MED: 80 µM
HeLa [4]
  MED: 77 µM
[5]
  inhibition: < 40%
[6]
  pIC50: 4.10
HeLa [7]
  inhibition at 100 µM: < 40%
LLC-PK1
  growth inhibition (GI): Not Active
[8]
  inhibition: < 40%
HL-60 [9]
  pIC50: 4.48
HL-60 [10]
  pIC50: 4.48
HeLa [11]
  pIC50: 4.00
[12]
  inhibition: < 40%
[13]
  inhibition: inactive
HeLa [14]
  pIC50: 5.10
SK-OV-3
  growth inhibition (GI): inactive
[15]
  inhibition: < 40%
[16]
  pIC50: 4.10
KB
  growth inhibition (GI): inactive
[17]
  MED: 100 µM
[18]
  inhibition: < 40%
[19]
  inhibition: < 40%
